# Data taken from ChEMBL document CHEMBL5331136, “Design, Synthesis, and Biological Evaluation of Novel Spiro Imidazobenzodiazepines to Identify Improved Inhaled Bronchodilators” (J Med Chem, 2023).
# The source made the active and inactive calls. The rule behind the calls is not given here.
# Test system: not listed separately
# Assay: Aqueous solubility of the compound at […] under shaking condition for 24 hrs by UV absorbance based analysis
# Format: physicochemical
# Settings: aqueous
row,Structure (SMILES),solubility at 24 h
1,CCC1N=C(c2ccccc2F)c2cc(Br)ccc2-n2cnc(C(=O)O)c21 (racemic),77600 µM
2,CCOC(=O)c1ncn2c1C(CC)N=C(c1ccccc1F)c1cc(Br)ccc1-2 (racemic),417 µM
3,CCC1N=C(c2ccccc2F)c2cc(Br)ccc2NC1=O (racemic),397 µM

# Same assay, conditions: buffer, 24 h
row,Structure (SMILES),solubility
1,CCOC(=O)c1ncn2c1C1(CC1)N=C(c1ccccc1F)c1cc(Br)ccc1-2,141 µM
2,CC1(C)N=C(c2ccccc2F)c2cc(Br)ccc2NC1=O,319 µM
3,C#Cc1ccc2c(c1)C(c1ccccc1F)=NC1(CC1)c1c(C(=O)O)ncn1-2,40300 µM
4,CCOC(=O)c1ncn2c1C1(CC1)N=C(c1ccccc1F)c1cc(C3CC3)ccc1-2,96 µM
5,CCOC(=O)c1ncn2c1C1(CCCCC1)N=C(c1ccccc1F)c1cc(Br)ccc1-2,141 µM
6,O=C1Nc2ccc(Br)cc2C(c2ccccc2F)=NC12CCC2,109 µM
7,CC1(C)N=C(c2ccccc2F)c2cc(Br)ccc2-n2cnc(C(=O)O)c21,4400 µM
8,CCOC(=O)c1ncn2c1C1(CC1)N=C(c1ccccc1F)c1cc(Cl)ccc1-2,54 µM
9,O=C1Nc2ccc(Br)cc2C(c2ccccc2F)=NC12CC2,321 µM
10,O=C1Nc2ccc(Br)cc2C(c2ccccc2F)=NC12CCCCC2,94 µM

# Test system: HEK293
# Assay: Cytotoxicity against HEK293 cells assessed as lethal dose measured after 18 hrs by CellTiter-Glo assay
# Format: functional
# Settings: Homo sapiens, read-out: LD50 (the source's name)
# Outline: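 HEK293T cells grown in DMEM/high glucose with NEAA, HEPES, pen/strep, 10% heat-inactivated FBS. Plated 15,000 cells/well, then 4 h at 37 °C, 5% CO2. Compound added as 1:3 serial dilutions, top final concentration 300 µM. After 18 h, read luminescence by CellTiter-Glo. DMSO negative control, aminoketone positive control. Three independent experiments in quadruplicate, variable-slope nonlinear regression.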
row,Structure (SMILES),CC50
1,CCOC(=O)c1ncn2c1C1(CC1)N=C(c1ccccc1F)c1cc(Br)ccc1-2,> 120 µM
2,CC1(C)N=C(c2ccccc2F)c2cc(Br)ccc2NC1=O,> 150 µM
3,C#Cc1ccc2c(c1)C(c1ccccc1F)=NC1(CC1)c1c(C(=O)O)ncn1-2,> 300 µM
4,CCOC(=O)c1ncn2c1C1(CC1)N=C(c1ccccc1F)c1cc(C3CC3)ccc1-2,> 120 µM
5,CCOC(=O)c1ncn2c1C1(CCCCC1)N=C(c1ccccc1F)c1cc(Br)ccc1-2,96 µM
6,O=C1Nc2ccc(Br)cc2C(c2ccccc2F)=NC12CCC2,> 150 µM
7,CC1(C)N=C(c2ccccc2F)c2cc(Br)ccc2-n2cnc(C(=O)O)c21,> 300 µM
8,CCOC(=O)c1ncn2c1C1(CC1)N=C(c1ccccc1F)c1cc(Cl)ccc1-2,> 150 µM
9,O=C1Nc2ccc(Br)cc2C(c2ccccc2F)=NC12CC2,> 150 µM
10,CCC1N=C(c2ccccc2F)c2cc(Br)ccc2-n2cnc(C(=O)O)c21 (racemic),> 300 µM
11,CCOC(=O)c1ncn2c1C(CC)N=C(c1ccccc1F)c1cc(Br)ccc1-2 (racemic),> 300 µM
12,O=C1Nc2ccc(Br)cc2C(c2ccccc2F)=NC12CCCCC2,87 µM
13,CCC1N=C(c2ccccc2F)c2cc(Br)ccc2NC1=O (racemic),> 150 µM

# Molecular target: GABA-A receptor; anion channel (Rattus norvegicus) (UniProt O09028+P15431+P18506+P18508+P19969+P20236+P23574+P23576+P28471+P28473+P30191+P62813+P63079+P63138+Q91ZM7+Q9ES14)
# Assay: Displacement of [3H]flunitrazepam from GABAA receptor in rat brain extract at 10 uM relative to control
# Format: tissue-based
# Settings: not given
row,Structure (SMILES),Activity
1,CCOC(=O)c1ncn2c1C1(CC1)N=C(c1ccccc1F)c1cc(Br)ccc1-2,94%
2,CC1(C)N=C(c2ccccc2F)c2cc(Br)ccc2NC1=O,70%
3,C#Cc1ccc2c(c1)C(c1ccccc1F)=NC1(CC1)c1c(C(=O)O)ncn1-2,55%
4,CCOC(=O)c1ncn2c1C1(CC1)N=C(c1ccccc1F)c1cc(C3CC3)ccc1-2,22%
5,CCOC(=O)c1ncn2c1C1(CCCCC1)N=C(c1ccccc1F)c1cc(Br)ccc1-2,74%
6,O=C1Nc2ccc(Br)cc2C(c2ccccc2F)=NC12CCC2,71%
7,CC1(C)N=C(c2ccccc2F)c2cc(Br)ccc2-n2cnc(C(=O)O)c21,74%
8,CCOC(=O)c1ncn2c1C1(CC1)N=C(c1ccccc1F)c1cc(Cl)ccc1-2,34%
9,O=C1Nc2ccc(Br)cc2C(c2ccccc2F)=NC12CC2,97%
10,CCC1N=C(c2ccccc2F)c2cc(Br)ccc2-n2cnc(C(=O)O)c21 (racemic),102%
11,CCOC(=O)c1ncn2c1C(CC)N=C(c1ccccc1F)c1cc(Br)ccc1-2 (racemic),61%
12,O=C1Nc2ccc(Br)cc2C(c2ccccc2F)=NC12CCCCC2,33%
13,CCC1N=C(c2ccccc2F)c2cc(Br)ccc2NC1=O (racemic),95%

# Molecular target: GABA-A receptor; anion channel
# Assay: Displacement of [3H]flunitrazepam from GABAA receptor in rat brain extract
# Format: tissue-based
# Settings: not given
row,Structure (SMILES),IC50
1,CCC1N=C(c2ccccc2F)c2cc(Br)ccc2-n2cnc(C(=O)O)c21 (racemic),145 µM
2,CCOC(=O)c1ncn2c1C(CC)N=C(c1ccccc1F)c1cc(Br)ccc1-2 (racemic),175 µM
3,CCC1N=C(c2ccccc2F)c2cc(Br)ccc2NC1=O (racemic),134 µM

# Test system: not listed separately
# Assay: Metabolic stability in mouse liver S9 fraction assessed as parent compound remaining at 10 uM measured after 120 mins in presence of NADPH by LC-MS/MS analysis
# Format: ADME, subcellular
# Settings: read-out: Stability
row,Structure (SMILES),"remaining at 2 h, 10 µM"
1,C#Cc1ccc2c(c1)C(c1ccccc1F)=NC1(CC1)c1c(C(=O)O)ncn1-2,108%
2,CC1(C)N=C(c2ccccc2F)c2cc(Br)ccc2-n2cnc(C(=O)O)c21,106%
3,CCC1N=C(c2ccccc2F)c2cc(Br)ccc2-n2cnc(C(=O)O)c21 (racemic),108%

# Test system: not listed separately
# Assay: Metabolic stability in mouse liver S9 fraction assessed as parent compound remaining at 10 uM measured after 120 mins in presence of UDP-glucuronic acid by LC-MS/MS analysis
# Format: ADME, subcellular
# Settings: read-out: Stability
# Outline: (§1)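 Liver S9 (human or mouse), protein 0.5 mg/mL, compound 10 µM (from 1 mM DMSO stock), phosphate buffer pH 7.4, […], alamethicin 0.0225 mg/mL final. Preincubated 5 min at 37 °C, then S9 added. Aliquots at 0 and 120 min quenched in cold methanol with 5 µM 4,5-diphenylimidazole internal standard. Parent remaining from LC-MS/MS peak-area ratio. Two independent assays in triplicate (n = 6).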
row,Structure (SMILES),"remaining at 2 h, 10 µM"
1,C#Cc1ccc2c(c1)C(c1ccccc1F)=NC1(CC1)c1c(C(=O)O)ncn1-2,113%
2,CC1(C)N=C(c2ccccc2F)c2cc(Br)ccc2-n2cnc(C(=O)O)c21,107%
3,CCC1N=C(c2ccccc2F)c2cc(Br)ccc2-n2cnc(C(=O)O)c21 (racemic),114%

# Test system: not listed separately
# Assay: Metabolic stability in human liver S9 fraction assessed as parent compound remaining at 10 uM measured after 120 mins in presence of NADPH by LC-MS/MS analysis
# Format: ADME, subcellular
# Settings: liver S9 fraction, read-out: Stability
row,Structure (SMILES),"remaining at 2 h, 10 µM"
1,C#Cc1ccc2c(c1)C(c1ccccc1F)=NC1(CC1)c1c(C(=O)O)ncn1-2,106%
2,CC1(C)N=C(c2ccccc2F)c2cc(Br)ccc2-n2cnc(C(=O)O)c21,106%
3,CCC1N=C(c2ccccc2F)c2cc(Br)ccc2-n2cnc(C(=O)O)c21 (racemic),119%

# Test system: not listed separately
# Assay: Metabolic stability in human liver S9 fraction assessed as parent compound remaining at 10 uM measured after 120 mins in presence of UDP-glucuronic acid by LC-MS/MS analysis
# Format: ADME, subcellular
# Settings: read-out: Stability
# Outline: as §1
row,Structure (SMILES),"remaining at 2 h, 10 µM"
1,C#Cc1ccc2c(c1)C(c1ccccc1F)=NC1(CC1)c1c(C(=O)O)ncn1-2,93%
2,CC1(C)N=C(c2ccccc2F)c2cc(Br)ccc2-n2cnc(C(=O)O)c21,111%
3,CCC1N=C(c2ccccc2F)c2cc(Br)ccc2-n2cnc(C(=O)O)c21 (racemic),111%

# Test system: not listed separately
# Assay: Inhibition of sensorimotor coordination in Swiss Webster mouse at 40 mg/kg, po measured after 10 to 30 mins by rotarod analysis
# Format: toxicity, organism-based
# Settings: in vivo, time 10-30 min
# Outline: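 Female Swiss Webster mice, 10 weeks old, trained on rotarod at 15 rpm for 3 min. Single oral gavage, 100 µL, in 2.5% PEG400/97.5% 2% HPMC. Tested 3 min at 10, 30 and 60 min after dosing; fall time recorded at second fall. n = 12, two-way repeated-measures ANOVA with Bonferroni posttest.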
row,Structure (SMILES),Activity
1,C#Cc1ccc2c(c1)C(c1ccccc1F)=NC1(CC1)c1c(C(=O)O)ncn1-2,Non-Toxic
2,CC1(C)N=C(c2ccccc2F)c2cc(Br)ccc2-n2cnc(C(=O)O)c21,Non-Toxic
3,CCC1N=C(c2ccccc2F)c2cc(Br)ccc2-n2cnc(C(=O)O)c21 (racemic),Non-Toxic

# Test system: Trachea
# Assay: Induction of smooth muscle relaxation in Hartley guinea pig trachea ring assessed as reduction in substance P induced smooth muscle constriction at 25 uM measured after 30 mins
# Format: functional, tissue-based
# Settings: Cavia porcellus
row,Structure (SMILES),Activity
1,C#Cc1ccc2c(c1)C(c1ccccc1F)=NC1(CC1)c1c(C(=O)O)ncn1-2,Active

# Test system: Mus musculus
# Assay: Induction of bronchodilation in A/J mouse assessed as reduction in sRaw values at 7.2 mg/kg administered as nebulized compound
# Format: functional, organism-based
# Settings: not given
# Outline: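 Female A/J mice, no allergen sensitization, trained 5 days in a double-chamber plethysmograph while conscious. Compound nebulized in PBS at 7.2 mg/kg, then five nebulized methacholine challenges (in water). Each nebulization under 1 min, 3 min recording, 1 min pause. sRaw calculated per interval. n = 12, two-way repeated-measures ANOVA against vehicle.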
row,Structure (SMILES),Activity
1,C#Cc1ccc2c(c1)C(c1ccccc1F)=NC1(CC1)c1c(C(=O)O)ncn1-2,Active
2,CC1(C)N=C(c2ccccc2F)c2cc(Br)ccc2-n2cnc(C(=O)O)c21,inactive
3,CCC1N=C(c2ccccc2F)c2cc(Br)ccc2-n2cnc(C(=O)O)c21 (racemic),Active
